6 molecules from ChEMBL document CHEMBL4052664, “Novel pyridyl nitrofuranyl isoxazolines show antibacterial activity against multiple drug resistant Staphylococcus species” (Bioorg Med Chem, 2017) can be followed below.

Test [1] deals with Staphylococcus aureus. Put plainly: Antibacterial activity against methicillin-sensitive Staphylococcus aureus ATCC 9144 after 20 hrs by broth micro dilution method. The class given is functional. The settings on record: ATCC 9144, 20 h. The method, boiled down:
(§1)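 Broth microdilution per CLSI guidelines in Mueller Hinton Broth. Growth was read as optical density at 600 nm after 20 hours. The MIC was taken as the lowest drug concentration at which OD600 stayed below 0.10. Run in triplicate.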

Test [2] deals with Staphylococcus aureus. As to the kind of experiment: Antibacterial activity against methicillin-resistant Staphylococcus aureus EMRSA-16 after 20 hrs by broth microdilution method. Format: functional. The settings on record: EMRSA-16, 20 h. An outline of the steps:
(§2)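 Broth microdilution per CLSI guidelines in Mueller Hinton Broth. Growth read as optical density at 600 nm after 20 h. MIC taken as the lowest concentration giving OD600 below 0.10. Run in triplicate.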
A general note: Dilution methods test growth across graded concentrations, often in twofold steps.

The test system of test [3] is Staphylococcus aureus. As to the kind of experiment: Antibacterial activity against Staphylococcus aureus BGW541 after 20 hrs by broth microdilution method. The class given is functional. The settings on record: BGW541, 20 h. The method, boiled down: as §1
Test [4] relates to Staphylococcus aureus. Put plainly: Antibacterial activity against methicillin-resistant Staphylococcus aureus EMRSA-15 after 20 hrs by broth microdilution method. Format: functional. The settings on record: EMRSA-15, 20 h. The method, boiled down:
as §2

Test [5] deals with Staphylococcus aureus. Put plainly: Antibacterial activity against Staphylococcus aureus A1988 after 20 hrs by broth microdilution method. The class given is functional. The settings on record: A1988, 20 h. The method, boiled down: as §1
For test [6], the system named is Staphylococcus aureus. As to the kind of experiment: Antibacterial activity against methicillin-resistant Staphylococcus aureus NCTC 12493 after 20 hrs by broth microdilution method. Format: functional. The settings on record: NCTC 12493, 20 h. An outline of the steps: as §2
Test [7] has as its system Staphylococcus aureus. Put plainly: Antibacterial activity against Staphylococcus aureus NCTC 6571 after 20 hrs by broth microdilution method. Format: functional. The settings on record: NCTC 6571, 20 h. The method, boiled down:
as §1

In test [8] the test system is Staphylococcus epidermidis. As to the kind of experiment: Antibacterial activity against Staphylococcus epidermidis ATCC 35984 after 20 hrs by broth microdilution method. The class given is functional. The settings on record: RP62A. The method, boiled down:
as §1

For test [9], the system named is Staphylococcus aureus. As to the kind of experiment: Antibacterial activity against Staphylococcus aureus isolate 13142 after 20 hrs by broth microdilution method. The class given is functional. The settings on record: isolate 13142, 20 h. The method, boiled down:
as §1

Test [10] relates to Staphylococcus aureus. Put plainly: Antibacterial activity against Staphylococcus aureus NCTC 8325 after 20 hrs by broth microdilution method. Format: functional. The settings on record: NCTC 8325, 20 h. The method, boiled down: as §1
For test [11], the system named is Pseudomonas aeruginosa. Put plainly: Antibacterial activity against Pseudomonas aeruginosa PAO1 after 20 hrs by broth micro dilution method. The settings on record: PAO1, 20 h. The class given is functional. An outline of the steps: as §1
For test [12], the system named is Klebsiella pneumoniae. Put plainly: Antibacterial activity against Klebsiella pneumoniae NCTC 13368 after 20 hrs by broth micro dilution method. The settings on record: NCTC 13368, 20 h. The class given is functional. An outline of the steps:
as §1

A further test relates to HeLa. As to the kind of experiment: Cytotoxicity against human HeLa cells assessed as reduction in cell viability after 96 hrs by MTT assay. Format: cell-based. The method, boiled down:
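HeLa cells were kept in DMEM with 10% FBS, 2 mM L-glutamine, non-essential amino acids and penicillin-streptomycin at 37 °C, 5% CO2. 10,000 cells per well were plated and left 24 h. Compound was then added in triplicate for 96 h continuous exposure. MTT read-out was absorbance at 570 nm. IC50 came from dose-response analysis.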

The test system of another test is WI-38. Put plainly: Cytotoxicity against human WI38 cells assessed as reduction in cell viability after 96 hrs by MTT assay. The class given is cell-based. The settings on record: WI-38, 96 h. The method, boiled down: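 WI-38 lung fibroblasts were kept in DMEM with 15% FBS, 2 mM L-glutamine, non-essential amino acids and penicillin-streptomycin at 37 °C, 5% CO2. 10,000 cells per well were plated and left 24 h. Compound was then added in triplicate for 96 h continuous exposure. MTT read-out was absorbance at 570 nm. IC50 came from dose-response fitting.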
Background: Tetrazolium assays rely on reduction of a dye to a coloured formazan, in cell work by metabolically active cells.

In test [13] the test system is Staphylococcus aureus. Put plainly: Ratio of MBC to MIC against methicillin-sensitive Staphylococcus aureus ATCC 9144. The class given is functional. An outline of the steps: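 MBC/MIC ratio from the broth microdilution MIC (Mueller Hinton Broth, OD600 <0.10 after 20 h, triplicate) and the MBC (MIC-plate wells at and above the MIC spotted on tryptic soy agar, 37 °C 24 h, no colonies). A ratio of 1 or 2 was taken as bactericidal; 4 or 16 as bacteriostatic.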

For test [14], the system named is Pseudomonas aeruginosa. As to the kind of experiment: Antibacterial activity against Pseudomonas aeruginosa NCTC 13437 after 20 hrs by broth micro dilution method. Format: functional. The settings on record: NCTC 13437, 20 h. The method, boiled down: as §1
Test [15] concerns Klebsiella pneumoniae. As to the kind of experiment: Antibacterial activity against Klebsiella pneumoniae M6 after 20 hrs by broth micro dilution method. The settings on record: M6, 20 h. Format: functional. An outline of the steps:
as §1

Test [16] relates to Acinetobacter baumannii. Put plainly: Antibacterial activity against Acinetobacter baumannii ATCC 17978 after 20 hrs by broth micro dilution method. The class given is functional. The settings on record: ATCC 17978, 20 h. An outline of the steps: as §1
For test [17], the system named is Acinetobacter baumannii. As to the kind of experiment: Antibacterial activity against Acinetobacter baumannii ATCC BAA-1710 after 20 hrs by broth micro dilution method. The class given is functional. The settings on record: ATCC BAA-1710, 20 h. An outline of the steps:
as §1

Test [18] has as its system Staphylococcus aureus. Put plainly: Bactericidal activity against methicillin-sensitive Staphylococcus aureus ATCC 9144 after 24 hrs. The class given is functional. The settings on record: ATCC 9144, 24 h. An outline of the steps: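 From the MIC plate, 10ul was taken from every well at and above the MIC and spotted onto tryptic soy agar. Plates were incubated 24 h at 37 °C. The MBC was the concentration at which no colonies grew.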

Converted amounts (≈) assume the structure as drawn.

For orientation: MIC means the lowest concentration found to suppress growth. Read a high MIC as weaker potency. Consider `O=C1CN(/N=C/c2ccc([N+](=O)[O-])o2)C(=O)N1` [NITROFURANTOIN], for which the MIC against Staphylococcus aureus [1], with Staphylococcus aureus [2], in the test on Staphylococcus aureus [3], against Staphylococcus aureus [4], in the test on Staphylococcus aureus [5] and against Staphylococcus aureus [6] was 16 µg/mL (≈ 67.2 µM) in each case. The MIC (against Staphylococcus aureus [7]; in test [8]; against Staphylococcus aureus [9]; against Staphylococcus aureus [10]) was 16 µg/mL (≈ 67.2 µM) in each case.
Broadly, the IC50 is the midpoint of a concentration-inhibition curve. What is called MBC is the smallest concentration meeting the test's criterion for killing. Read a low MBC as more potent killing. Take `O=[N+]([O-])c1ccc(C2=NOC(c3ccc(N4CCN(Cc5ccccn5)CC4)cc3)C2)o1` (stereo not drawn): the MIC with Pseudomonas aeruginosa [11] is > 128 µg/mL; in the test with Staphylococcus aureus [1] it was 16 µg/mL (≈ 36.9 µM); in the test on Klebsiella pneumoniae [12], > 128 µg/mL; in the test on Staphylococcus aureus [2], 32 µg/mL (≈ 73.8 µM); with Staphylococcus aureus [3], 8 to 16 µg/mL (≈ 18.5 to 36.9 µM); against Staphylococcus aureus [4], 32 µg/mL (≈ 73.8 µM). Besides, the MIC against Staphylococcus aureus [5] was 16 µg/mL (≈ 36.9 µM); against Staphylococcus aureus [6], 8 µg/mL (≈ 18.5 µM); in the test on Staphylococcus aureus [7], 16 to 32 µg/mL (≈ 36.9 to 73.8 µM); in test [8], 8 to 16 µg/mL (≈ 18.5 to 36.9 µM); in the test with Pseudomonas aeruginosa [14], > 128 µg/mL; in the test with Klebsiella pneumoniae [15] it was > 128 µg/mL. Also, the minimal inhibitory concentration (MIC) against Staphylococcus aureus [9] is 8 to 16 µg/mL (≈ 18.5 to 36.9 µM); with Staphylococcus aureus [10], 16 µg/mL (≈ 36.9 µM); in the test on Acinetobacter baumannii [16], > 128 µg/mL; in the test on Acinetobacter baumannii [17] it was > 128 µg/mL. Also, the IC50 with HeLa and in the test on WI-38 was > 50 µM each time. Besides, in the test on Staphylococcus aureus [13], the Ratio is reported as 8. Further, in the test on Staphylococcus aureus [18], the MBC was ≥ 128 µg/mL.
As to `O=[N+]([O-])c1ccc(C2=NOC(c3ccc(-c4ccccn4)cc3)C2)o1` (stereo not drawn), the MIC with Staphylococcus aureus [1], with Staphylococcus aureus [2] and against Staphylococcus aureus [4] was > 128 µg/mL throughout. Besides, the IC50 in the test on HeLa and in the test with WI-38 was > 50 µM throughout.
As for `O=[N+]([O-])c1ccc(C2=NOC(c3ccc(N4CCN(Cc5ccncc5)CC4)cc3)C2)o1` (stereo not drawn), the MIC is > 128 µg/mL in the test with Pseudomonas aeruginosa [11]; 16 µg/mL (≈ 36.9 µM) in the test on Staphylococcus aureus [1]; > 128 µg/mL in the test with Klebsiella pneumoniae [12]; 128 µg/mL (≈ 295 µM) with Staphylococcus aureus [2]; > 128 µg/mL in the test with Staphylococcus aureus [4]; > 128 µg/mL in the test with Pseudomonas aeruginosa [14]. For the same molecule, the MIC against Klebsiella pneumoniae [15], with Acinetobacter baumannii [16] and against Acinetobacter baumannii [17] was > 128 µg/mL throughout. In addition, the IC50 in the test on HeLa and in the test on WI-38 was > 50 µM in each case.
With `COc1cccc2c1C(=O)c1c(O)c3c(c(O)c1C2=O)C[C@@](O)(C(=O)CO)C[C@@H]3O[C@H]1C[C@H](N)[C@H](O)[C@H](C)O1` [DOXORUBICIN], the IC50 with HeLa and in the test with WI-38 was 0.071 µM each time.
Turning to `O=[N+]([O-])c1ccc(C2=NOC(c3ccc(-c4ccncc4)cc3)C2)o1` (stereo not drawn), the minimum inhibitory concentration (MIC) in the test on Staphylococcus aureus [1] was 64 µg/mL (≈ 191 µM); with Staphylococcus aureus [2] it was 64 µg/mL (≈ 191 µM); with Staphylococcus aureus [4], 128 µg/mL (≈ 382 µM). Besides, the IC50 with HeLa and in the test on WI-38 was > 50 µM each time.
